Here are results for three compounds from ChEMBL document CHEMBL3600383, “A new polyoxygenated cyclohexene and a new megastigmane glycoside from Uvaria grandiflora” (Bioorg Med Chem Lett, 2015).

What all share (format): functional, cell-based
One assay has as its system Lu1. Description: Cytotoxic activity against human Lu1 cells assessed as inhibition of cell growth incubated for 48 hrs by SRB method. As to conditions: Lu1, 48 h. The method in brief: (§1)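 Sulforhodamine B growth-inhibition assay run as part of a panel of nine human cancer cell lines. Potency is reported as IC50 in µM.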
A general note: Sulforhodamine B stains cellular protein and so reports cell mass.

The test system of the next assay is KB. In words: Cytotoxic activity against human KB cells assessed as inhibition of cell growth incubated for 48 hrs by SRB method. A digest of the protocol: as §1
Another assay relates to MDA-MB-231. Description: Cytotoxic activity against human MDA-MB-231 cells assessed as inhibition of cell growth incubated for 48 hrs by SRB method. The conditions noted are these: MDA-MB-231, 48 h. The method in brief:
as §1

The test system of the next assay is LNCaP. In words: Cytotoxic activity against human LNCAP cells assessed as inhibition of cell growth incubated for 48 hrs by SRB method. The method in brief:
as §1

A further assay has as its system HepG2. Description: Cytotoxic activity against human HepG2 cells assessed as inhibition of cell growth incubated for 48 hrs by SRB method. The conditions noted are these: HepG2, 48 h. A digest of the protocol: as §1
A short description of assay [1]: Cytotoxic activity against human MKN7 cells assessed as inhibition of cell growth incubated for 48 hrs by SRB method. The conditions noted are these: MKN-7, 48 h. A digest of the protocol:
as §1

The next assay relates to SW480. In words: Cytotoxic activity against human SW480 cells assessed as inhibition of cell growth incubated for 48 hrs by SRB method. As to conditions: SW480, 48 h. A digest of the protocol:
as §1

The next assay has as its system HL-60. Description: Cytotoxic activity against human HL60 cells assessed as inhibition of cell growth incubated for 48 hrs by SRB method. The conditions noted are these: HL-60, 48 h. A digest of the protocol: as §1
In a further assay the test system is SK-MEL-2. In words: Cytotoxic activity against human SK-MEL-2 cells assessed as inhibition of cell growth incubated for 48 hrs by SRB method. The conditions noted are these: SK-MEL-2, 48 h. A digest of the protocol:
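Sulforhodamine B growth-inhibition assay, run in parallel across a panel of nine human cancer cell lines. Potency is reported as IC50 in µM.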

pIC50: −log10 of the molar value.

A word on the pIC50: it is the IC50 on a negative log10 scale, so that one unit is a factor of ten.

As to `O=C(OC[C@@]1(O)C(=O)C=C[C@@H](O)[C@@H]1O)c1ccccc1`, the pIC50 with Lu1 was 5.33; with KB, 4.87; with MDA-MB-231, 4.19; with LNCaP, 4.34; in the assay with HepG2 it was 4.88; in [1] it was 5.06. Also, the pIC50 with SW480 was 4.95; in the assay on HL-60, 5.21; in the assay with SK-MEL-2, 5.44.
For `C[C@@H]1O[C@@H](O[C@H]2[C@H](O[C@H]3CO[C@@H](O[C@H]4CC[C@]5(C)[C@H]6CC[C@]78OC[C@@]9(CC[C@](C)(C=O)C[C@H]97)[C@H](O)C[C@@]8(C)[C@]6(C)CC[C@H]5C4(C)C)[C@H](O[C@@H]4O[C@H](CO)[C@@H](O)[C@H](O)[C@H]4O)[C@H]3O)O[C@H](CO)[C@@H](O)[C@@H]2O)[C@H](O)[C@H](O)[C@H]1O` [ARDISIACRISPIN B], the pIC50 with Lu1 was 5.85; with KB it was 5.80; in the assay with MDA-MB-231, 4.93; in the assay with LNCaP, 5.01; in the assay with HepG2, 5.82; in assay [1] it was 5.90. Moreover, the pIC50 in the assay with SW480 was 5.91; in the assay with HL-60 it was 4.65.
Regarding `Cc1c2ccncc2c(C)c2c1[nH]c1ccccc12` [ELLIPTECINE], the pIC50 in the assay on Lu1 was 5.57; in the assay on KB it was 5.40; in the assay on MDA-MB-231, 5.49; in the assay with LNCaP, 5.49; in the assay on HepG2, 5.46; in [1], 5.42. The pIC50 was 5.50 with SW480, 5.53 with HL-60 and 5.94 in the assay on SK-MEL-2.
